The test system of test [1] is SKM1 cells. The experiment in a line: Cytotoxicity. It is filed as cell-based, human.
The test system of test [2] is SKM1, K562, KG1a, THP-1, and HL60 cell lines. The experiment in a line: Cell cycle distribution 24 hours after treatment, five cell lines. The conditions noted are these: IC10 APR alone, various cell lines tested. Format: cell-based, human.
For test [3], the system named is primary cells from MDS/AML patients. The experiment in a line: Clonogenic assay in semi-solid medium. The settings on record: 14 days, 34 MDS/AML patient samples. Format: cell-based, human.
Test [4] concerns SKM1 cells. The experiment in a line: Cell cycle distribution 24 hours after treatment. The conditions noted are these: SKM1, 24 hours after exposure, IC10 APR with or without IC50 AZA. It is filed as cell-based, human.
In test [5] the test system is SKM1, K562, KG1a, THP-1, and HL60 cell lines. As to the kind of experiment: Cytotoxicity. Format: cell-based, human. The conditions noted are these: all of the cell lines tested (SKM1, K562, KG1a, THP-1, HL60).
In test [6] the test system is SKM1 cell line. As to the kind of experiment: Transcriptomic analysis. It is filed as cell-based, human. The conditions noted are these: IC10 APR vs untreated SKM1 cells, GSEA.
In test [7] the test system is SKM1, K562, KG1a, THP-1, and HL60 cell lines. As to the kind of experiment: Apoptosis, Annexin V-positive cells at day 3, five cell lines. The settings on record: IC10 APR alone, day 3, cell lines tested. It is filed as cell-based, human. In short, it runs like this: (§1)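 Human myeloid lines in RPMI 1640 with 10% FBS, 1% penicillin/streptomycin and 1% GlutaMAX. Log-phase cells seeded at 2x10^5/mL. Drugs added once at day 0: IC10 APR, IC50 AZA, or both at these concentrations. Annexin V-positive cells scored at day 3. Results given as means ± SD; Mann-Whitney test, two-sided.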

The subject of test [8] is SKM1 cells. As to the kind of experiment: Apoptosis, Annexin V-positive cells at day 3. It is filed as cell-based, human. The settings on record: SKM1, day 3, IC10 APR and/or IC50 AZA. In short, it runs like this:
as §1

Test [9] relates to HL60 cells. As to the kind of experiment: Cytotoxicity. The conditions noted are these: Homo sapiens, HL-60, 72 h, read-out: IC50 (proliferation). Format: cell-based.

We go through three molecules from PMC7271596 (Haematologica, 2019).

Consider `COCC1(CO)C(=O)C2CCN1CC2` (centres unmarked) [APR, PRIMA-1^Met], for which the “IC50 fold lower for the SKM1 cell line compared to the other AML lines” value in [1] (SKM1 vs K562, KG1a, THP-1, HL60) was “at least 2 fold”. Moreover, the “effect on cell cycle distribution” value in [2] was “did not affect the cell cycle distribution”. In test [3], the “reduction of myeloid and erythroid colony growth” value is “approximately 60%”. The “cells in G0/G1 phase” value in [4] stood at 62%. Besides, in test [5], the “50% inhibitory concentrations (IC50), cell proliferation” value is “in the micromolar range”. Further, the “ROS-induced genes NES” value in test [6] (18 hours) is 1.2. In [6], the “early apoptotic program NES” value was determined as 1.1 and the “p53 pathway Normalized Enrichment Score (NES)” value is reported as 1.2. The induction of apoptosis result in test [7] is recorded as “did not induce apoptosis”.

`Nc1ncn([C@@H]2O[C@H](CO)[C@@H](O)[C@H]2O)c(=O)n1` [AZA, 5-azacitidine]: the IC50 came to 540 nM in test [1] (Homo sapiens, SKM-1, 72 h, read-out: IC50 (proliferation)) and 4500 nM in test [9]. Further, the “apoptotic cells (Annexin V-positive)” value in test [8] amounted to 19%. In addition, in [3], the “reduction of myeloid and erythroid colony growth” value is 30%.

B1: FLT3-L: FLT3 ligand from PeproTech (protein, UniProt P49771 27-235, looked up)
Fms-related tyrosine kinase 3 …: TQDCSFQHSPISSDFAVKIRELSDYLLQDYPVTVASNLQDEELCGGLWRLVLAQRWMERLKTVAGSKMQGLLERVNTEIHFVTKCAFQPPPSCLRFVQTNISRLLQETSEQLVALKPWITRQNFSRCLELQCQPDSSTLPPPWSPRPLEATAPTAPQPPLLLLLLLPVGLLLLAAAWCLHWQRTRRRTPRPGEQVPPVPSPQDLLLVEH
B1: the “effect on SKM1 cell proliferation” value in [1] (FLT3-L on its own, 0.1 to 100 ng/mL) was “did not affect SKM1 cell proliferation”.
